Article PMC10413464 (ACS Omega, 2023)
Values belong to the molecule of their own block, whether it stands above or below them.

Columns and labels:
[1] = tested on: EGFR phosphorylation; settings: read-out: EC50 for EGFR phosphorylation in solution; cited from earlier work
[2] = Ecoil-EGF/hEGF capture on glass slides by ELISA; format: binding; settings: 5 nM hEGF stock, mean ± SD, n = 3
[3] = tested on: Ecoil-EGF; experiment: SPR capture of Ecoil-EGF on Kcoil surfaces; format: binding; settings: 10 μL/min
In short: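 Biacore T100 SPR on CM5 dextran chips, HBS-EP running buffer, 25 °C, 10 Hz collection. A test injection gave the Ecoil-EGF capture rate (RU/s), used to capture about 10 RU. Ecoil-EGF was at 0.05 µg/mL on thiol-coupled Kcoil and 0.1 µg/mL on amine-coupled monomeric or dimeric Kcoil. Surfaces were regenerated with two 15 s pulses of 6 M guanidium-HCl.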

[4] = tested on: Ecoil-tagged FcγRIIIa (V158); experiment: SPR capture of Ecoil-tagged FcγRIIIa on Kcoil surfaces; format: binding; settings: for FcγRIIIa capture rate: Ecoil-tagged FcγRIIIa 0.25 μg/mL, 10 μL/min, from 25 s test injection
In short: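 FcγRIIIa V158 was Ecoil-tagged, expressed transiently in CHO-3E7 and purified by metal affinity. Biacore T100 SPR used CM5 chips in HBS-EP at 25 °C. Kcoil surfaces were amine-coupled Cys-free, thiol-coupled Cys- or amine-coupled dimeric Cys-Kcoil. A short 25 s injection gave the capture rate, assumed constant, to set the injection time for a 20 RU capture. The test was repeated before each batch.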

[5] = tested on: Ecoil peptide; experiment: SPR Ecoil peptide interaction with grafted Kcoil peptide; format: binding; settings: comparison of the three grafting strategies
[6] = target: cysteine-free azidohomoalanine-terminated Kcoil, AhaGG-(KVSALKE)5; experiment: SPR
[7] = target: dimeric Kcoil–Kcoil peptide (oxidized Cys-Kcoil, linked by a disulfide bond); experiment: SPR

Molecule: hEGF: Recombinant human EGF (hEGF, #236-EG)
EC50 [1]: 4 nM
density on amine surface after 2 h (non-specific adsorption) ([2]; amine surface): 0.50 ± 0.01 pmol/cm^2
density on thiol surface after 2 h (non-specific adsorption) ([2]; thiol surface): 0.50 ± 0.01 pmol/cm^2

Molecule: AhaGG-(KVSALKE)5 [Cys-free Kcoil]
Ecoil-EGF capture rate ([3]; Ecoil-EGF 0.1 μg/mL): 0.32 RU/s
FcγRIIIa capture rate [4]: 0.06 RU/s
Ecoil-tagged FcγRIIIa capture (in words) ([4]; SPR, 20 RU target): furthest from the 20 RU target

Molecule: CGG-(KVSALKE)5 [Cys-Kcoil]
Ecoil-EGF capture rate ([3]; Ecoil-EGF 0.05 μg/mL): 1.32 RU/s
FcγRIIIa capture rate [4]: 0.57 RU/s
bioavailability (in words) [5]: highest percentage of bioavailability

koff [6]: 0.000308 s⁻¹
koff [7]: 0.000468 s⁻¹
Molecule: Ac-EVSALEKEVSALEKEVSALEKEVSALEKEVSALEK-NH2 [Ecoil peptide [(EVSALEK)5]]
